# From ChEMBL document CHEMBL1135801, “Synthesis, structure, and activity of diclofenac analogues as transthyretin amyloid fibril formation inhibitors” (J Med Chem, 2002)
# Legend:
# [1] = target: Transthyretin (Homo sapiens) (UniProt P02766); experiment: Inhibition of V30M TTR fibril formation at OD400; type: functional
# Summary of the method: (§1)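 Stagnant fibril formation assay. TTR at 0.4 mg/mL in 10 mM sodium phosphate, 100 mM KCl, 1 mM EDTA, pH 7.6, was preincubated 30 min at 37 °C with compound added from DMSO stock. Acetate buffer then lowered the pH to 4.2 (wild type) or 5 (V30M, L55P), and samples stood unagitated 72 h at 37 °C. After vortexing, turbidity was read at 400 nm and expressed as percent of the no-inhibitor sample. Triplicates.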
# [2] = target: Transthyretin (Homo sapiens) (UniProt P02766); experiment: Inhibition of wild type TTR fibril formation at OD400; type: functional; summary of the method: as §1
# [3] = target: Transthyretin (Homo sapiens) (UniProt P02766); experiment: Inhibition of L55P TTR fibril formation was measured at OD400.; type: functional; summary of the method: as §1
# [4] = target: Transthyretin (Homo sapiens) (UniProt P02766); experiment: (§2) Quaternary structure of the soluble protein after incubation of 3.6 uM of compound; type: functional
# [5] = target: Transthyretin (Homo sapiens) (UniProt P02766); experiment: Quaternary structure of the soluble protein after incubation of 10.8 uM of compound
# [6] = target: Transthyretin (Homo sapiens) (UniProt P02766); experiment: as §2; type: functional; remark: listed apart in the source
# [7] = target: Transthyretin (Homo sapiens) (UniProt P02766); experiment: as §2; type: functional; remark: listed apart in the source
# [8] = target: Transthyretin (Homo sapiens) (UniProt P02766); experiment: Quaternary structure of the soluble protein after incubation of 3.6 uM L55P TTR with 10.8 uM of compound; type: functional
# Summary of the method: (§3)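 3.6 µM TTR (wild type, V30M or L55P) was held 72 h with 10.8 µM compound under stagnant fibril formation conditions at the variant's pH maximum. Precipitate was removed by spinning at 14 000 rpm, and the supernatant was analysed by analytical ultracentrifugation to give % tetramer, monomer and aggregate and MW.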
# [9] = target: Transthyretin (Homo sapiens) (UniProt P02766); experiment: Quaternary structure of the soluble protein after incubation of 3.6 uM wild type TTR with 10.8 uM of compound; type: functional; summary of the method: as §3
# [10] = target: Transthyretin (Homo sapiens) (UniProt P02766); experiment: Quaternary structure of the soluble protein after incubation of 3.6 uM V30M TTR with 10.8 uM of compound; type: functional; summary of the method: as §3
# [11] = target: Transthyretin (Homo sapiens) (UniProt P02766); experiment: Second dissociation constant of the binding of compound to L55P TTR; type: functional
# Summary of the method: (§4)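 Isothermal titration calorimetry at pH 7.6 (100 mM phosphate, 100 mM KCl, 1 mM EDTA). A 435 µM ligand solution in this buffer, concentration set by ε280 = 10 400 M-1 cm-1, was titrated into cells holding 21.1 µM wild type, 20.1 µM V30M or 20.0 µM L55P TTR.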
# [12] = target: Transthyretin (Homo sapiens) (UniProt P02766); experiment: First dissociation constant of the binding of compound to wild type TTR; type: functional; summary of the method: as §4
# [13] = Second dissociation constant of the binding of compound to V30M TTR; type: functional; summary of the method: as §4
# [14] = target: Transthyretin (Homo sapiens) (UniProt P02766); experiment: First dissociation constant of the binding of compound to L55P TTR; type: functional; summary of the method: as §4
# [15] = target: Transthyretin (Homo sapiens) (UniProt P02766); experiment: Second dissociation constant of the binding of compound to wild type TTR; type: functional; summary of the method: as §4
# [16] = First dissociation constant of the binding of compound to V30M TTR; type: functional; summary of the method: as §4
SMILES,Formation [1],Formation [2],Formation [3],other results
CCCc1ccccc1Nc1c(Cl)cccc1Cl,85%,100%,90%,
CC(C)c1ccccc1Nc1c(Cl)cccc1Cl,80%,85%,90%,
O=C(O)Cc1ccccc1Nc1cc(Cl)cc(Cl)c1,27%,30%,53%,Tetramer [4]: 76%; Aggregate [5]: 24%; Tetramer [6]: > 95%; Tetramer [7]: > 95%
O=C(O)c1cc(Cl)c(Nc2ccc([N+](=O)[O-])cc2)c(Cl)c1,33%,40%,75%,Tetramer [8]: > 95%; Aggregate [9]: 7%; Tetramer [9]: 93%; Aggregate [10]: 10%; Tetramer [10]: 90%
ClCCc1ccccc1Nc1c(Cl)cccc1Cl,70%,75%,90%,
O=C(O)c1ccccc1Nc1cc(Cl)cc(Cl)c1,30%,34%,50%,
O=C(O)Cc1ccccc1Nc1c(Cl)cc(C(=O)O)cc1Cl,28%,32%,45%,Tetramer [4]: 95%; Monomer [5]: 5%; Tetramer [6]: 95%; Tetramer [7]: > 95%

# Second part, led by results:
Formation [1],Formation [2],Formation [3],SMILES,other results
62%,60%,90%,OCCc1ccccc1Nc1c(Cl)cccc1Cl,
70%,82%,85%,CCc1ccccc1Nc1c(Cl)cccc1Cl,
90%,78%,90%,COC(=O)Cc1ccccc1Nc1c(Cl)cccc1Cl,
27%,30%,,O=C(O)c1ccccc1Nc1c(Cl)cccc1Cl,
67%,65%,,NC(=O)Cc1ccccc1Nc1c(Cl)cccc1Cl,
33%,35%,72%,O=C(O)Cc1ccccc1Nc1c(Cl)cccc1Cl,Kd2 [11]: 6.18 µM; Kd1 [12]: 60 nM; Kd2 [13]: 3.9 µM; Kd1 [14]: 380 nM; Kd2 [15]: 1200 nM; Kd1 [16]: 160 nM
